Experimental data gathered from unrelated publications.
Each line is one published result; the experiments were not run side by side.
Target: Mitogen-activated protein kinase 15 (MAPK15, Homo sapiens, UniProt Q8TD08)
Sequence (Q8TD08 1-544, as in one of the studies): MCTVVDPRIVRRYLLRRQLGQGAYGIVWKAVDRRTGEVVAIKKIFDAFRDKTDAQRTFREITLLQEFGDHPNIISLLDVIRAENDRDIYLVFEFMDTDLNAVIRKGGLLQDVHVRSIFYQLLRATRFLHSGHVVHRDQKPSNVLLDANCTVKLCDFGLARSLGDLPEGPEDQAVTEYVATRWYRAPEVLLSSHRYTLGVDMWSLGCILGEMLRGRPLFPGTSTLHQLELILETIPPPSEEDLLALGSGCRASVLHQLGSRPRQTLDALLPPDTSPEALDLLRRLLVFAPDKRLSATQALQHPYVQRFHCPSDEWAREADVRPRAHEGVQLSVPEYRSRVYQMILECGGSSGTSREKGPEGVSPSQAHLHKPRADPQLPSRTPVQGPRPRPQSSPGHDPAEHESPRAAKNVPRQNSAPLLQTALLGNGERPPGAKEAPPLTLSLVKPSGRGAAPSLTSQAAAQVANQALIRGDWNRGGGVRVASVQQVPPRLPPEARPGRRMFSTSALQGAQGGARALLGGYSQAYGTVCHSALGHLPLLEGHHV

SMILES | read-out | action | method | tested at | endpoint | value
Nc1nc(NC2CCCCC2)sc1C(=O)c1ccccc1 | enzyme activity | inhibitor | – | 10 µM | remaining activity | 18%
CS(=O)(=O)c1cc(C2(NC(=O)c3cncc4c3cnn4-c3ccc(F)cc3)CC2)ccn1 | cell-free assay | – | competition with immobilised ligand | 1 µM | remaining binding | 100%
Cn1c(=O)n(-c2ccc(C(C)(C)C#N)cc2)c2c3cc(-c4cnc5ccccc5c4)ccc3ncc21 | enzyme activity | inhibitor | – | 10 µM | remaining activity | 94%
Cc1c[nH]c2nccc(Oc3c(F)cc(Nc4cc(Cl)nc(N)n4)cc3F)c12 | cell-free assay | – | competition with immobilised ligand | 0.1 µM | remaining binding | 100%
Nc1ncnc2occ(-c3ccc(NC(=O)Nc4cc(C(F)(F)F)ccc4F)cc3)c12 | cell-free assay | inhibitor | – | 20 µM | remaining signal | 0.1%
FC(F)(F)Oc1cccc(-c2cnc3ccc(-c4ccncc4)nn23)c1 | enzyme activity | inhibitor | radiometric | 5 µM | activity vs control | 17%
O=C(Nc1cnn(-c2csc(C(=O)NC3COC3)c2)c1)Nc1ccccc1Cl | enzyme activity | inhibitor | – | 5 µM | remaining activity | 140%
CO[C@@H](C)c1c(Nc2ccc([C@@H](N(C)C(=O)C3CCS(=O)(=O)CC3)C(F)(F)F)cc2)cnc2cc(Cl)nn12 | cell-free assay | – | competition with immobilised ligand | 1 µM | remaining binding | 81%
CC(C)(C)c1nc2c(s1)c1nc(N)ncc1c1ccc(NS(=O)(=O)c3c(F)cccc3F)c(F)c12 | enzyme activity | inhibitor | radiometric | 1 µM | remaining activity | 81%
Cc1nccc(COC(=O)N2C[C@@H]3[C@@H](CNC(=O)c4ccc5[nH]nnc5c4)[C@@H]3C2)n1 | cell-free assay | – | competition with immobilised ligand | 1 µM | remaining binding | 100%
CC(C)(C)C(=O)c1sc(NC2CCCCC2)nc1N | enzyme activity | inhibitor | – | 10 µM | remaining activity | 43%
Cn1cnc(Br)c1C1=CN(c2ncnc3[nH]cnc23)CCS1 | enzyme activity | inhibitor | radiometric | 50 nM | inhibition | 17.1%
COc1cc(/C=C/C(=O)CC(=O)/C=C/c2ccc(O)c(OC)c2)ccc1O | enzyme activity | inhibitor | – | 1 µM | activity vs control | 77%
FC(F)c1nc2ccccc2n1-c1nc(N2CCOCC2)nc(N2CCOCC2)n1 | enzyme activity | inhibitor | – | 10 µM | remaining activity | 92%
